Results on 13 compounds are retold here after ChEMBL document CHEMBL4311932, “Novel zafirlukast derivatives exhibit selective antibacterial activity against Porphyromonas gingivalis” (Medchemcomm, 2019).

In series [1] the test system is Porphyromonas gingivalis. Briefly: Antibacterial activity against Porphyromonas gingivalis 381 assessed as bacterial growth inhibition at 100 uM measured after 2 hrs in anaerobic condition by WST1 assay relative to control. Conditions: Porphyromonas gingivalis, 381, 2 h; read-out: GI. The class given is functional. The method in brief:
(§1)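 P. gingivalis 381 was grown anaerobically in BHI with 5 µg/mL hemin and 1 µg/mL menadione to log phase (3-4 h). Cultures at 10^6/well in 90 µL broth were exposed for 2 h, then given WST-1 for another 2 h. A450 was read with a 600 nm reference. % growth inhibition was taken against medium-only control, using DMSO vehicle and tetracycline 1 µg/mL as comparators.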

Series [2] concerns Porphyromonas gingivalis. Briefly: Antibacterial activity against Porphyromonas gingivalis 381 assessed as bacterial growth inhibition at 10 uM measured after 2 hrs in anaerobic condition by WST1 assay relative to control. The class given is functional. Conditions: Porphyromonas gingivalis, 381, 2 h; read-out: GI. The method in brief:
as §1
Background: Formazan colour is commonly taken as a measure of viable cells.

The nature of series [3]: Cytotoxicity against hTERT-immortalized human OKF6 cells assessed as cell death at 1 to 10 uM after 24 hrs by tryphan blue staining based assay. The method in brief: (§2)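 OKF6/hTERT keratinocytes were grown in Ker-SFM with 25 µg/mL bovine pituitary extract and 0.2 ng/mL EGF at 37 °C, 5% CO2. Cells were seeded overnight at 10^5/well and exposed for 24 h to 1 or 10 µM in DMSO. Cells were then trypsinized, washed, mixed 1:1 with trypan blue and counted automatically for % live/dead. Two independent experiments were run in duplicate.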

Series [4] relates to Streptococcus sanguinis. Briefly: Antibacterial activity against Streptococcus sanguinis ATCC 10556 assessed as bacterial growth inhibition at 1 to 100 uM after 2 hrs in aerobic condition by WST1 assay relative to control. It is filed as functional. The method in brief:
(§3)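 Log-phase cultures (3-4 h in BHI broth after overnight growth) were plated at 10^6 bacteria/well in 90 µL and treated for 2 h. WST-1 was then added for a further 2 h incubation, aerobic for S. sanguinis and anaerobic for the others, at 37 °C. A450 was read against a 600 nm reference. % inhibition = 100 × [OD(medium control) − OD(treated)]/OD(control). Compounds were dissolved in DMSO.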

For series [5], the system named is Veillonella parvula. The series can be described thus: Antibacterial activity against Veillonella parvula ATCC 10790 assessed as bacterial growth inhibition at 1 to 100 uM after 2 hrs in anaerobic condition by WST1 assay. The class given is functional, organism-based. The procedure, abridged: as §3
A short description of series [6]: Induction of apoptosis in hTERT-immortalized human OKF6 cells assessed as viable cells at 1 to 10 uM after 24 hrs by AnnexinV-FITC/propidium iodide staining based flow cytometry analysis relative to control. Conditions: read-out: Activity. The procedure, abridged: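 After 24 h treatment of OKF6/hTERT cells, adherent cells (trypsinized) were pooled with cells recovered from supernatants and washed in PBS. They were stained with FITC-Annexin V plus propidium iodide for 15 min at room temperature. At least 10,000 events were acquired per sample (excitation 488 nm, emission 530 nm), with viable, apoptotic and necrotic fractions reported against DMSO.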
(In flow cytometry, cells or beads pass a laser one at a time.)

A short description of series [7]: Cytotoxicity against hTERT-immortalized human OKF6 cells assessed as cell viability at 1 uM after 24 hrs by tryphan blue staining based assay relative to control. Conditions: read-out: Activity. The procedure, abridged: as §2
The nature of series [8]: Cytotoxicity against hTERT-immortalized human OKF6 cells assessed as reduction in cell viability after 24 hrs by tryphan blue staining based assay. Conditions: OKF6, 24 h. The procedure, abridged: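 OKF6/hTERT cells at 10^5/well in Ker-SFM were exposed for 24 h to 0, 1, 2.5, 5, 10, 15, 20, 25, 50 and 100 µM in DMSO. Viability was counted by trypan blue exclusion on an automated counter, in triplicate. IC50 was derived from a fitted concentration-response curve.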

For series [9], the system named is Aggregatibacter actinomycetemcomitans. Briefly: Antibacterial activity against Aggregatibacter actinomycetemcomitans JP2 assessed as bacterial growth inhibition at 1 to 100 uM after 2 hrs in anaerobic condition by WST1 assay. The class given is functional, organism-based. The method in brief:
as §3

Series [10] has as its system Fusobacterium nucleatum. Briefly: Antibacterial activity against Fusobacterium nucleatum ATCC 25586 assessed as bacterial growth inhibition at 1 to 100 uM after 2 hrs in anaerobic condition by WST1 assay relative to control. It is filed as functional. The procedure, abridged: as §3
The test system of series [11] is Porphyromonas gingivalis. Briefly: Antibacterial activity against Porphyromonas gingivalis 381 assessed as bacterial growth inhibition at 1 uM measured after 2 hrs in anaerobic condition by WST1 assay relative to control. It is filed as functional. Conditions: Porphyromonas gingivalis, 381, 2 h; read-out: GI. The procedure, abridged: as §1
Series [12] concerns Actinomyces naeslundii. Briefly: Antibacterial activity against Actinomyces naeslundii ATCC 49340 assessed as bacterial growth inhibition at 1 to 100 uM after 2 hrs in anaerobic condition by WST1 assay. It is filed as functional, organism-based. The method in brief:
as §3

Series [13] deals with Porphyromonas gingivalis. The series can be described thus: Bactericidal activity against Porphyromonas gingivalis 381 at 100 uM treated for 24 hrs and measured after 7 days incubation in anaerobic condition […]. The class given is functional, organism-based. The method in brief:
(§4)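 Viable-count assay on P. gingivalis 381 (10^6/well) grown anaerobically. Cultures were exposed for 24 h to agents dissolved in DMSO. 50 µL of 1:400 dilutions were spread on blood agar, and CFU/mL was counted after 7 days anaerobic incubation. Controls were medium or DMSO (negative) and tetracycline 2.25 µM (positive).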

Series [14] has as its system Porphyromonas gingivalis. The series can be described thus: Bactericidal activity against Porphyromonas gingivalis 381 at 10 uM treated for 24 hrs and measured after 7 days incubation in anaerobic condition by CFU counting relative to control. Conditions: read-out: GI.
Series [15] relates to Porphyromonas gingivalis. The series can be described thus: Bactericidal activity against Porphyromonas gingivalis 381 at 1 uM treated for 24 hrs and measured after 7 days incubation in anaerobic condition by WST1 assay relative to control. It is filed as functional. Conditions: in the assay text read “by CFU counting” for “by WST1 assay”, read-out: GI. The procedure, abridged:
as §4

The test system of series [16] is Porphyromonas gingivalis. The series can be described thus: Bactericidal activity against Porphyromonas gingivalis 381 at 25 to 50 uM treated for 24 hrs and measured after 7 days incubation in anaerobic condition […]. The class given is functional, organism-based. The method in brief: as §4
Series [17] concerns Porphyromonas gingivalis. Briefly: Antibacterial activity against Porphyromonas gingivalis 381 assessed as bacterial growth inhibition at 25 to 50 uM measured after 2 hrs in anaerobic condition by WST1 assay. The class given is functional, organism-based.
The test system of series [18] is Porphyromonas gingivalis. The series can be described thus: Antibacterial activity against Porphyromonas gingivalis 381 assessed as bacterial growth inhibition at 2.25 uM measured after 2 hrs in anaerobic condition by WST1 assay. It is filed as functional, organism-based.

Active and inactive are the calls of the source. The rule behind the calls is not given here.

On to `O=C(NS(=O)(=O)c1ccccc1)c1ccc(Cc2c[nH]c3ccccc23)cc1`, for which, in series [1], the inhibition of growth at 100 µM was 100%. Besides, in series [2], the inhibition of growth at 10 µM came out at 40%.

For the compound `COc1ccc(Cc2cn(C)c3ccccc23)cc1C(=O)NS(=O)(=O)c1ccccc1C`, the Activity result in [3] is reported as “Toxic”. In addition, the “inhibition (INH)” value in [4] and in series [10] was 20% in each case. Moreover, the inhibition entry in series [5] and in series [9] was “inactive” in each case. In series [6], the viability at 24 h, up to 10 µM lay in the range of 50 to 70%. Further, the viability at 24 h, 1 µM in series [7] is 70 to 90%. Moreover, the inhibition of growth at 100 µM in series [1] came to 100%. The inhibition of growth at 10 µM in [2] lay within 90 to 100%. The IC50 in [8] turned out to be 16 µM. Further, in series [11], the inhibition of growth at 1 µM lay in the range of 15 to 40%. Besides, the “growth inhibition (GI)” value in series [12] is “inactive”.

On to `COc1ccc(Cc2c[nH]c3ccccc23)cc1C(=O)NS(=O)(=O)c1ccccc1`, for which the inhibition of growth at 100 µM in series [1] was 100%. For the same compound, the inhibition of growth at 10 µM in series [2] worked out at 40%.

Take `Cc1ccccc1S(=O)(=O)NC(=O)c1ccc(Cc2c[nH]c3ccccc23)cc1`: the inhibition of growth at 100 µM in [1] turned out to be 100%. Further, the inhibition of growth at 10 µM in series [2] came to 90%.

In the case of `COc1cc(C(=O)NS(=O)(=O)c2ccccc2C)ccc1Cc1cn(C)c2ccccc12`, in series [1], the inhibition of growth at 100 µM was determined as 60%.

`COc1ccc(Cc2cn(C)c3ccc([N+](=O)[O-])cc23)cc1C(=O)NS(=O)(=O)c1ccccc1C`: in series [3], the Activity result is “Toxic”. Moreover, the “inhibition (INH)” value in series [4] and in series [10] was 20% each time. For the same compound, the outcome in series [13] was Active. Also, the inhibition result in series [5], in series [9] and in series [12] was “inactive” each time. In addition, in [6], the viability at 24 h, up to 10 µM fell in the range of 50 to 70%. Moreover, the viability at 24 h, 1 µM in series [7] was 70 to 90%. Also, in series [1], the inhibition of growth at 100 µM worked out at 100%. Further, the inhibition of growth at 10 µM in [2] was 90 to 100%. Further, the IC50 in [8] came out at 230 µM. Further, the inhibition of growth at 1 µM in [11] was 15 to 40%.

As to `COc1ccc(Cc2c[nH]c3ccccc23)cc1C(=O)NS(=O)(=O)c1ccccc1C`, in series [1], the inhibition of growth at 100 µM turned out to be 100%. Also, the inhibition of growth at 10 µM in series [2] worked out at 80%.

In the case of `COc1ccc(Cc2cn(C)c3ccc([N+](=O)[O-])cc23)cc1C(=O)NS(=O)(=O)c1ccccc1`, the values for the inhibition of growth at 10 µM in [14] and in series [2] were 100% and 90 to 100%, respectively. Moreover, the Activity entry in series [3] is on record as “Non-Toxic”. The “inhibition (INH)” value in series [4] and in series [10] was 20% throughout. Moreover, the outcome in series [13] was Active. Moreover, the inhibition entry in [5] and in series [9] was “inactive” each time. Moreover, the viability at 24 h, up to 10 µM in series [6] fell in the range of 50 to 70%. For the same compound, the results for the inhibition of growth at 1 µM in [15] and in [11] were 60% and 15 to 40%, respectively. Besides, the viability at 24 h, 1 µM in [7] was in the range of 70 to 90%. Moreover, the inhibition of growth at 100 µM in [1] was found to be 100%. In addition, in series [8], the IC50 worked out at 54 µM. The “growth inhibition (GI)” value in [12] was “inactive”.

As to `COc1cc(C(=O)NS(=O)(=O)c2ccccc2)ccc1Cc1cn(C)c2ccccc12`, in series [1], the inhibition of growth at 100 µM was found to be 60%.

With `Cn1cc(Cc2ccc(C(=O)NS(=O)(=O)c3ccccc3)cc2)c2ccccc21`, the inhibition of growth at 100 µM in series [1] came out at 100%. Besides, the inhibition of growth at 10 µM in [2] was in the range of 90 to 100%.

Turning to `COc1cc(C(=O)NS(=O)(=O)c2ccccc2C)ccc1Cc1cn(C)c2ccc(NC(=O)OC3CCCC3)cc12`, in series [16], the result was Active. The “growth inhibition (GI)” value in series [17] is “Active”.

With `CN(C)[C@@H]1C(O)=C(C(N)=O)C(=O)[C@@]2(O)C(O)=C3C(=O)c4c(O)cccc4[C@@](C)(O)[C@H]3C[C@@H]12`, the “growth inhibition (GI)” value in series [18] was “Active”.

In the case of `COc1ccc(Cc2cn(C)c3ccccc23)cc1C(=O)NS(=O)(=O)c1ccccc1`, the inhibition of growth at 100 µM in [1] came out at 100%. In addition, the inhibition of growth at 10 µM in series [2] fell in the range of 90 to 100%.

As a reminder, the IC50 is the point on the concentration scale where inhibition reaches its midpoint.
